Source: ChEMBL document CHEMBL1124533, “Inhibition of human leukocyte elastase by derivatives of N-hydroxysuccinimide. A structure-activity-relationship study” (J Med Chem, 1989)
The source made the active and inactive calls. The rule behind the calls is not given here.

Assays:
[1] = biological target: T1, Neutrophil elastase (Homo sapiens) (UniProt P08246); assay: Catalytic rate constant (Kobs/[I]) against human leukocyte elastase was determined
T1 sequence (whole entry): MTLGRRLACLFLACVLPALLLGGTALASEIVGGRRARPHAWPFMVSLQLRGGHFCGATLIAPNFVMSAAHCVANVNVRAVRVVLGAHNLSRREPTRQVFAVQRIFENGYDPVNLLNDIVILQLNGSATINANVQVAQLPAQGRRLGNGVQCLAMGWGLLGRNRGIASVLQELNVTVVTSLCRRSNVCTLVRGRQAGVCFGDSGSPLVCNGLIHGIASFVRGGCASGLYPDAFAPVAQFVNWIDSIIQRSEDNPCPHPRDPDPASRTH
Outline: (§1)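 Human leukocyte elastase (10 μL of 2.23 × 10⁻⁵ M stock in 0.05 M sodium acetate, pH 5.5) preincubated with inhibitor (20 μL of 2.23 × 10⁻² M DMSO stock) in HEPES pH 7.2, 1 mL total, thermostated. Aliquots withdrawn over time into MeOSuc-Ala-Ala-Pro-Val-pNA; A410 read for 2 min after 30 s. kobs from ln(vt/v0) vs t, divided by [I]; mean of two determinations.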

[2] = biological target: T1, Neutrophil elastase (Homo sapiens); assay: Catalytic rate constant (Kobs/[I]) against human leukocyte elastase was determined; Inactive; outline: as §1

Row | Structure (SMILES) | K obs / 1 [1] [M⁻¹ s⁻¹] | K obs / 1 [2]
1 | CCCCS(=O)(=O)ON1C(=O)CC(Cc2ccccc2)C1=O (stereo unspecified) | 1680 | 
2 | CC(C)C1CC(=O)N(OS(=O)(=O)/C=C/c2ccccc2)C1=O (stereo unspecified) | > 100000 | 
3 | CC(C)C1CC(=O)N(OS(C)(=O)=O)C1=O (stereo unspecified) | 3820 | 
4 | CC(C)CC1CC(=O)N(OS(C)(=O)=O)C1=O (stereo unspecified) | 49300 | 
5 | CC(C)CC1CC(=O)N(OS(=O)(=O)/C=C/c2ccccc2)C1=O (stereo unspecified) | > 100000 | 
6 | CS(=O)(=O)ON1C(=O)CC(Cc2ccccc2C(F)(F)F)C1=O (stereo unspecified) | 189 | 
7 | CC(C)CCC1CC(=O)N(OS(C)(=O)=O)C1=O (stereo unspecified) | 361 | 
8 | O=C1CC(Cc2ccccc2C(F)(F)F)C(=O)N1OS(=O)(=O)/C=C/c1ccccc1 (stereo unspecified) | 1860 | 
9 | CS(=O)(=O)ON1C(=O)CC(Cc2cccc(F)c2)C1=O (stereo unspecified) | 373 | 
10 | CCCCCCCCS(=O)(=O)ON1C(=O)CC(Cc2ccccc2)C1=O (stereo unspecified) | 1270 | 
11 | CC(C)CCC1CC(=O)N(OS(=O)(=O)/C=C/c2ccccc2)C1=O (stereo unspecified) | 2250 | 
12 | O=C1CCC(=O)N1OS(=O)(=O)/C=C/c1ccccc1 |  | inactive
13 | CN(C)S(=O)(=O)ON1C(=O)CC(Cc2ccccc2)C1=O (stereo unspecified) | 323 | 
14 | CC(C)S(=O)(=O)ON1C(=O)CC(Cc2ccccc2)C1=O (stereo unspecified) | 1100 | 
15 | CS(=O)(=O)ON1C(=O)CC(Cc2cccc(C(F)(F)F)c2)C1=O (stereo unspecified) | 217 | 
16 | CS(=O)(=O)ON1C(=O)CC(Cc2ccc(C(F)(F)F)cc2)C1=O (stereo unspecified) | 84 | 

Now from value to compound:

Row | K obs / 1 [1] [M⁻¹ s⁻¹] | K obs / 1 [2] | Structure (SMILES)
17 | 9430 |  | O=C1CC(Cc2ccccc2)C(=O)N1OS(=O)(=O)/C=C/c1ccccc1 (stereo unspecified)
18 | 1050 |  | CS(=O)(=O)ON1C(=O)CC(Cc2ccccc2)C1=O (stereo unspecified)
19 | 1610 |  | Cc1ccc(S(=O)(=O)ON2C(=O)CC(Cc3ccccc3)C2=O)cc1 (stereo unspecified)
20 | 770 |  | O=C1CC(Cc2ccccc2)C(=O)N1OS(=O)(=O)Cc1ccccc1 (stereo unspecified)
21 | 1580 |  | O=C1CC(Cc2ccccc2)C(=O)N1OS(=O)(=O)c1ccc2ccccc2c1 (stereo unspecified)
22 | 1650 |  | O=C1CC(Cc2ccccc2)C(=O)N1OS(=O)(=O)c1ccc(Br)cc1 (stereo unspecified)
23 | 316 |  | O=C1CC(Cc2ccccc2)C(=O)N1OS(=O)(=O)c1cccc(C(F)(F)F)c1 (stereo unspecified)
24 | 1110 |  | O=C1CC(Cc2ccccc2)C(=O)N1OS(=O)(=O)c1ccc(F)cc1 (stereo unspecified)
25 | 620 |  | O=C1CC(Cc2ccccc2)C(=O)N1OS(=O)(=O)c1cccc2ccccc12 (stereo unspecified)
26 | 1170 |  | O=C1CC(Cc2ccccc2)C(=O)N1OS(=O)(=O)c1ccccc1 (stereo unspecified)
